Results gathered from unrelated publications.
Compare with care: the assays were run in different laboratories.
Target: Activin receptor type-1B (ACVR1B, Homo sapiens, UniProt P36896)
One construct used (P36896 24-505): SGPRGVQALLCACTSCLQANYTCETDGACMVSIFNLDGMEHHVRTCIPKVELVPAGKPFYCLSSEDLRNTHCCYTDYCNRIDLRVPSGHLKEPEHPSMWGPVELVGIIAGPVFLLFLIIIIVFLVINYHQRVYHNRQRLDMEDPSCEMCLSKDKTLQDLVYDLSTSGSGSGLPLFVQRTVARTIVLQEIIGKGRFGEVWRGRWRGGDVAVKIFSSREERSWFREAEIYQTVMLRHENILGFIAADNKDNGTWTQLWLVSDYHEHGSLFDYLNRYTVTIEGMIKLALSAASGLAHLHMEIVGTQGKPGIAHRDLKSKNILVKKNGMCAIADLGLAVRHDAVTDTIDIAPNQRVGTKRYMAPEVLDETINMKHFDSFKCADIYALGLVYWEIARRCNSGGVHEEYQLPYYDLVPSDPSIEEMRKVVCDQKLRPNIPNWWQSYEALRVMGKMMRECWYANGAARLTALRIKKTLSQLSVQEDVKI

| SMILES | test | setting | endpoint | result |
| --- | --- | --- | --- | --- |
| C=CC(=O)N1CCC([C@@H]2CCNc3c(C(N)=O)c(-c4ccc(Oc5ccccc5)cc4)nn32)CC1 | enzyme activity, inhibitor | 1 µM | inhibition | 5% |
| COc1ccc2oc(-c3ccc4nc(N)oc4c3)c/c(=N\c3ccccc3NC(=O)CCN)c2c1 | binding | 1 µM | remaining binding | 108% |
| CC#CC(=O)N1CCC[C@H]1c1nc(-c2ccc(C(=O)Nc3ccccn3)cc2)c2c(N)nccn12 | enzyme activity, inhibitor | 1 µM | inhibition | 1% |
| C#Cc1cnc(Nc2ccnc(CO)c2)nc1Nc1ccccc1S(C)(=O)=NC#N (stereo not drawn) | cell-free assay | 1 µM | remaining signal | 52% |
| N#Cc1ccc(NC(=O)Nc2ccccc2)cc1 | cell-free assay, competition with immobilised ligand | 25 µM | remaining binding | 100% |
| Cc1ccc(NC(=O)c2ccnc(C(F)(F)F)c2)cc1-c1cc(OCCO)nc(N2CCOCC2)c1 | binding, competition with immobilised ligand | 1 µM | remaining binding | 99% |
| C1=C/COCc2cc(ccc2OCCN2CCCC2)Nc2nccc(n2)-c2cccc(c2)COC/1 | binding | 0.1 µM | remaining binding | 91% |
| CCCCC(=O)Nc1ccc(-c2ccc3ncn(CCC)c(=O)c3c2)cn1 | binding, competition with immobilised ligand | 0.5 µM | remaining binding | 87% |
| C[C@H]1CC[C@H](n2c3cnccc3c3cnc(Nc4ccc5c(n4)CCN(C(=O)CO)C5)nc32)CC1 | cell-free assay, competition with immobilised ligand | 1 µM | remaining binding | 96% |
